Measurements taken from paper PMC7540589 (Chemmedchem, 2020).

Experiment: Thermal and radiochemical stability during 68Ga-radiolabeling
Type: physicochemical
Details: elevated temperature of 99 °C
Summary of the method: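 Precursor (20 nmol in water) was added to 376.6–461.0 MBq ⁶⁸Ga³⁺ from ⁶⁸Ge/⁶⁸Ga generator fractioned elution with 0.1 M HCl. The mixture was titrated to pH 3.5–4.0 with 1.25 M sodium acetate and heated at 99 °C for 10 min. Reaction mixtures were analysed by analytical radio-HPLC.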

Substance: Ac[D‐Cys^29,Lys(DOTA)^31,Cys^34]NPY29‐36 [Compound 4]
- thermal stability of precursor: stable
